Experimental data from ChEMBL document CHEMBL3526048, “In vitro metabolism of rivoglitazone, a novel peroxisome proliferator-activated receptor γ agonist, in rat, monkey, and human liver microsomes and freshly isolated hepatocytes” (Drug Metab Dispos, 2011).

Experiments:
Plasma = test: Drug level in po dosed monkey plasma treated with [14C]-rivoglitazone; format: ADME, organism-based, Macaca mulatta; conditions: rhesus monkey, in vivo
Hepatocyte [1] = test: Drug level in human hepatocytes treated with [14C]-rivoglitazone at 30 uM after 3 hrs by radio-HPLC/LC-MS/MS analysis in presence of NADPH-generating system and NADPH-generating system/SAM; format: ADME, cell-based
Cytochrome P450 2C19 = Cytochrome P450 2C19 (Homo sapiens, UniProt P33261); test: Activity of human CYP2C19 expressed in microsomes isolated from baculovirus infected insect cell assessed as enzyme-mediated compound formation treated with [14C]-rivoglitazone at 20 uM after 2 hrs by radio-HPLC/LC-MS/MS analysis in presence of NADPH-generating system and NADPH-generating system/SAM; format: ADME
Cytochrome P450 2C19, sequence (P33261 whole entry): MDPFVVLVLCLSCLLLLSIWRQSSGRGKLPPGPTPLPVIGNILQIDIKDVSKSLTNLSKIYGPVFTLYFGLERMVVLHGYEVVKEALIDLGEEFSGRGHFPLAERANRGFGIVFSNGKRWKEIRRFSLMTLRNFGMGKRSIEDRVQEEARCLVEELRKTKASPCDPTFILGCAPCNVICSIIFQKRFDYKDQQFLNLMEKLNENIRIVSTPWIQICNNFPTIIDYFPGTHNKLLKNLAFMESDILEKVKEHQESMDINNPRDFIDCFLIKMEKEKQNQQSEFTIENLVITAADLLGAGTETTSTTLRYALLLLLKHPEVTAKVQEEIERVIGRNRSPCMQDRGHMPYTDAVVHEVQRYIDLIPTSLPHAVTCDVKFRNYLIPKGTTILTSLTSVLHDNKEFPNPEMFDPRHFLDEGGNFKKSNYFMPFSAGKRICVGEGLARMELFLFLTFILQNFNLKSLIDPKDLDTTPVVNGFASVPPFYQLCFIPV
In short: (§1)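 Baculovirus/insect-cell microsomes expressing single human CYPs, 1 mg/ml protein, with 50 mM potassium phosphate (pH 7.4) or 100 mM Tris-HCl (pH 7.5). NADPH-generating system: 2 mM NADP⁺, 20 mM glucose 6-phosphate, 2 units/ml G6PDH, 10 mM MgCl₂. [¹⁴C]rivoglitazone at 20 μM, 2 h at 37°C with shaking. Control used insect-cell control supersomes. Stopped with acetonitrile; supernatant concentrated under nitrogen; metabolites analysed by radio-HPLC, LC-MS and LC-MS/MS.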

Cytochrome P450 3A5 = Cytochrome P450 3A5 (Homo sapiens, UniProt P20815); test: Activity of human CYP3A5 expressed in microsomes isolated from baculovirus infected insect cell assessed as enzyme-mediated compound formation treated with [14C]-rivoglitazone at 20 uM after 2 hrs by radio-HPLC/LC-MS/MS analysis in presence of NADPH-generating system and NADPH-generating system/SAM; format: ADME
Cytochrome P450 3A5, sequence (P20815 whole entry): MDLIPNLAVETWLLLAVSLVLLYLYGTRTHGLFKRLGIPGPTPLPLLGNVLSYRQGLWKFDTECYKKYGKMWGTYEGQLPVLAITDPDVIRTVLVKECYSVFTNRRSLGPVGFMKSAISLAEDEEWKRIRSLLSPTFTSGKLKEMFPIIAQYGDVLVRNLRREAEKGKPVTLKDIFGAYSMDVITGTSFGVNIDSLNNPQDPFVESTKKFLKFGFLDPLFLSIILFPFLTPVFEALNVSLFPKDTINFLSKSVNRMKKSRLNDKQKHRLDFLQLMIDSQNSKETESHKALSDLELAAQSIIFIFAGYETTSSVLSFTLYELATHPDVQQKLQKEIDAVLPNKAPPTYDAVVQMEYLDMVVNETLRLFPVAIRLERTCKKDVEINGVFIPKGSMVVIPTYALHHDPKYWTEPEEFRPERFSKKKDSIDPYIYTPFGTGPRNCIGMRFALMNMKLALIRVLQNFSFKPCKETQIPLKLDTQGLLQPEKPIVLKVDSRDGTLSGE
In short: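 cDNA-expressed human CYP3A5 in baculovirus-insect-cell microsomes (1 mg/ml protein) was incubated with [¹⁴C]rivoglitazone (20 μM) in 50 mM potassium phosphate (pH 7.4) or 100 mM Tris-HCl (pH 7.5). NADPH-generating system: 2 mM NADP⁺, 20 mM glucose 6-phosphate, 2 units/ml G6PDH, 10 mM MgCl₂. Incubation ran 2 h at 37°C with shaking; insect-cell control supersomes served as control. Acetonitrile stop, supernatant concentrated, then radio-HPLC, LC-MS and LC-MS/MS.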

[2] = Drug level in cynomolgus monkey liver microsomes treated with [14C]-rivoglitazone at 20 uM after 2 hrs by radio-HPLC/LC-MS/MS analysis in presence of NADPH-generating system and NADPH-generating system/SAM; format: ADME, Macaca fascicularis
In short: (§2)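 Pooled male liver microsomes (1 mg/ml protein; rat from 94 Sprague-Dawley, monkey from 8 cynomolgus, human from 23 donors) were incubated with [¹⁴C]rivoglitazone (20 μM). Buffer: 10 mM potassium phosphate (pH 7.4). Cofactors: NADPH-generating system (2 mM NADP⁺, 20 mM G6P, 2 U/ml G6PDH, 10 mM MgCl₂), with or without 2 mM SAM. Incubation 2 h at 37°C with shaking; controls lacked NADPH system and SAM alone. Acetonitrile stop, radio-HPLC plus LC-MS.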

Cytochrome P450 1A2 = target: T1, Cytochrome P450 1A2 (Homo sapiens, UniProt P05177); test: Activity of human CYP1A2 expressed in microsomes isolated from baculovirus infected insect cell assessed as enzyme-mediated compound formation treated with [14C]-rivoglitazone at 20 uM after 2 hrs by radio-HPLC/LC-MS/MS analysis in presence of NADPH-generating system and NADPH-generating system/SAM; format: ADME; in short: as §1
T1 sequence (P05177 whole entry): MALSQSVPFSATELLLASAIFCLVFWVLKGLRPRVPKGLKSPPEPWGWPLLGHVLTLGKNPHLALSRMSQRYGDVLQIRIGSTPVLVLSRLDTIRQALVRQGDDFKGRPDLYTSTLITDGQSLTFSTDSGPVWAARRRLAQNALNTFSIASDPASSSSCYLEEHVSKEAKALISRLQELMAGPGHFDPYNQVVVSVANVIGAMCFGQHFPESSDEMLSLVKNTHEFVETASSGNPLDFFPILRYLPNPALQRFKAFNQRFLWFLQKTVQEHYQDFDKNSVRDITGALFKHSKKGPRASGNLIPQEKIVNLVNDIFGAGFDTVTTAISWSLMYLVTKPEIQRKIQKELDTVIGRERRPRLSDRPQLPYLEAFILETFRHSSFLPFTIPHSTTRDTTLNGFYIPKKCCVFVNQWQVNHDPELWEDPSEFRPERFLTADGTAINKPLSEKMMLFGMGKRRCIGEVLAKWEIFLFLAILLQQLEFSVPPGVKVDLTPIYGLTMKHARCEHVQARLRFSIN

Liver microsome [3] = test: Drug level in human liver microsomes treated with [14C]-rivoglitazone at 20 uM after 2 hrs by radio-HPLC/LC-MS/MS analysis in presence of NADPH-generating system and NADPH-generating system/SAM; format: ADME; in short: as §2
Liver microsome [4] = test: Drug level in Sprague-Dawley rat liver microsomes treated with [14C]-rivoglitazone at 20 uM after 2 hrs by radio-HPLC/LC-MS/MS analysis in presence of NADPH-generating system and NADPH-generating system/SAM; format: ADME; in short: as §2
Hepatocyte [5] = test: Drug level in rat hepatocytes treated with [14C]-rivoglitazone at 30 uM after 3 hrs by radio-HPLC/LC-MS/MS analysis in presence of NADPH-generating system and NADPH-generating system/SAM; format: ADME, cell-based
Cytochrome P450 2D6 = Cytochrome P450 2D6 (Homo sapiens, UniProt P10635); test: Activity of human CYP2D6 expressed in microsomes isolated from baculovirus infected insect cell assessed as enzyme-mediated compound formation treated with [14C]-rivoglitazone at 20 uM after 2 hrs by radio-HPLC/LC-MS/MS analysis in presence of NADPH-generating system and NADPH-generating system/SAM; format: ADME
Cytochrome P450 2D6, sequence (P10635 whole entry): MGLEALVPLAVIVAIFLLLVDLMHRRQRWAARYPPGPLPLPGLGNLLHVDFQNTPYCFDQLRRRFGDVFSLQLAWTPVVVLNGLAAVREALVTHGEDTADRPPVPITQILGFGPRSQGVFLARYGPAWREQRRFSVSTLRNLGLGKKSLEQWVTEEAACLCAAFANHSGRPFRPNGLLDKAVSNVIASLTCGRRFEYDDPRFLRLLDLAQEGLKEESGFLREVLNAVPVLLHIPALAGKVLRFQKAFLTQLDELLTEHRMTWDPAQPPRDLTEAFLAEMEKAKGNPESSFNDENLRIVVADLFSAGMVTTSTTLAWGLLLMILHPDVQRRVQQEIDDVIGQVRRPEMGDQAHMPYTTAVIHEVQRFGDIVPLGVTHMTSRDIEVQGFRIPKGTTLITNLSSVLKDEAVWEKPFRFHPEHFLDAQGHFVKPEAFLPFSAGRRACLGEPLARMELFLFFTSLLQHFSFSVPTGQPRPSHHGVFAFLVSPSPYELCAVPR

Cytochrome P450 2C8 = target: T2, Cytochrome P450 2C8 (Homo sapiens, UniProt P10632); test: Activity of human CYP2C8 expressed in microsomes isolated from baculovirus infected insect cell assessed as enzyme-mediated compound formation treated with [14C]-rivoglitazone at 20 uM after 2 hrs by radio-HPLC/LC-MS/MS analysis in presence of NADPH-generating system and NADPH-generating system/SAM; format: ADME; in short: as §1
T2 sequence (P10632 whole entry): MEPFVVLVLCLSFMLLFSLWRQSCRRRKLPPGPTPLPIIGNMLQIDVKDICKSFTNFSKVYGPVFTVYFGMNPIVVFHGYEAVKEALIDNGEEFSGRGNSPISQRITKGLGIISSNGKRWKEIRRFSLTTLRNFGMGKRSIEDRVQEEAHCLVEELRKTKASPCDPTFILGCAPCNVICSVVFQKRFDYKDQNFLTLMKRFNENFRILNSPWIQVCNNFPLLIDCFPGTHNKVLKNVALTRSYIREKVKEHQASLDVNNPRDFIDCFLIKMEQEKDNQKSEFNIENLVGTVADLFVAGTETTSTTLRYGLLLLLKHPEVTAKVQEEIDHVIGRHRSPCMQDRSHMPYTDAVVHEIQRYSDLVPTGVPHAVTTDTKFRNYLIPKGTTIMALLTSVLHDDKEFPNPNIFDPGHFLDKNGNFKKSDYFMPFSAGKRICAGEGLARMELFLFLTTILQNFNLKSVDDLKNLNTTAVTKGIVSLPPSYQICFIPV

[6] = Drug level in po dosed monkey bile treated with [14C]-rivoglitazone; format: ADME, organism-based, Macaca mulatta; conditions: rhesus monkey, in vivo
[7] = Drug level in po dosed monkey liver microsomes treated with [14C]-rivoglitazone; format: ADME, organism-based, Macaca mulatta; conditions: rhesus monkey, in vivo
Cytochrome P450 3A4 = Cytochrome P450 3A4 (Homo sapiens, UniProt P08684); test: Activity of human CYP3A4 expressed in microsomes isolated from baculovirus infected insect cell assessed as enzyme-mediated compound formation treated with [14C]-rivoglitazone at 20 uM after 2 hrs by radio-HPLC/LC-MS/MS analysis in presence of NADPH-generating system and NADPH-generating system/SAM; format: ADME
Cytochrome P450 3A4, sequence (P08684 whole entry): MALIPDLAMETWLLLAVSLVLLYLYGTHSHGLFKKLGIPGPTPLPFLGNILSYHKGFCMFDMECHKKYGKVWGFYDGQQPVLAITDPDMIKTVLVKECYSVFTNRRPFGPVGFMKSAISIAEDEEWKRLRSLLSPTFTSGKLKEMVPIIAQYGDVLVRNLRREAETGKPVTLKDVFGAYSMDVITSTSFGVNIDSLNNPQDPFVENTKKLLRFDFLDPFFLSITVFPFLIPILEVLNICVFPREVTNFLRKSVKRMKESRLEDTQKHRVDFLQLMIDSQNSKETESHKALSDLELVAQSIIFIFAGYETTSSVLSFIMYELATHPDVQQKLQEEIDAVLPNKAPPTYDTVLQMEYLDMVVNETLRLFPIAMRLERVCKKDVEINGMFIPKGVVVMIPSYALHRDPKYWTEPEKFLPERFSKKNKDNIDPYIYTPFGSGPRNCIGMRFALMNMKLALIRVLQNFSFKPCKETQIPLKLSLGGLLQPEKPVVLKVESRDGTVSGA

Cytochrome P450 2C9 = Cytochrome P450 2C9 (Homo sapiens, UniProt P11712); test: Activity of human CYP2C9 expressed in microsomes isolated from baculovirus infected insect cell assessed as enzyme-mediated compound formation treated with [14C]-rivoglitazone at 20 uM after 2 hrs by radio-HPLC/LC-MS/MS analysis in presence of NADPH-generating system and NADPH-generating system/SAM; format: ADME
Cytochrome P450 2C9, sequence (P11712 whole entry): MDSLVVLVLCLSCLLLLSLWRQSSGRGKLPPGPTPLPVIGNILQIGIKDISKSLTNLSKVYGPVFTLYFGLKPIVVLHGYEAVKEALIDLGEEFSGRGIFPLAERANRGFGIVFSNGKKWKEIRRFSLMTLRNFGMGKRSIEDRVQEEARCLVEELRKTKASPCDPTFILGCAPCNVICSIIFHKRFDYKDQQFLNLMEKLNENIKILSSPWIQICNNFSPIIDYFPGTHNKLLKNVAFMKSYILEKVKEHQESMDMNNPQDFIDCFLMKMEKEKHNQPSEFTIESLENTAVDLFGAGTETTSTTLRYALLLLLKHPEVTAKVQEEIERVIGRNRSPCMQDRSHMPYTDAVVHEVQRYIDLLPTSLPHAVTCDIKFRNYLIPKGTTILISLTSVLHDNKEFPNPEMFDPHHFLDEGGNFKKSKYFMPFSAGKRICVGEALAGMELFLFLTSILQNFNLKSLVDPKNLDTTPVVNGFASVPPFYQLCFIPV

[8] = Retention time of the compound by LC-MS/MS analysis; format: physicochemical
In short: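 LC-MS/MS used a YMC-Pack ODS-A column (1.5 × 150 mm, 5 μm) at 30°C, 0.1 ml/min. Mobile phase was water and acetonitrile, each with 0.01% TFA. Gradient: 12→60% B over 30 min, →90% B over 5 min, hold 5 min. Detection was UV 220 nm with positive ESI Q-TOF (capillary 3300 V, cone 45 V), collision energy 20 eV and xenon as collision gas.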

Drug metabolism (Plasma): metabolite_detected
Drug metabolism (Hepatocyte [1]): metabolite_detected
Drug metabolism (Cytochrome P450 2C19): metabolite_detected
Drug metabolism (Cytochrome P450 3A5): metabolite_detected
Drug metabolism [2]: metabolite_detected
Drug metabolism (Cytochrome P450 1A2): metabolite_detected
Drug metabolism (Liver microsome [3]): metabolite_detected
Drug metabolism (Liver microsome [4]): metabolite_detected
Drug metabolism (Hepatocyte [5]): metabolite_detected
Drug metabolism (Cytochrome P450 2D6): metabolite_detected
Drug metabolism (Cytochrome P450 2C8): metabolite_detected
Drug metabolism [6]: metabolite_detected
Drug metabolism [7]: metabolite_detected
Drug metabolism (Cytochrome P450 3A4): metabolite_detected
Drug metabolism (Cytochrome P450 2C9): metabolite_detected
Retention_time [8]: 20.9 min
SMILES: COc1ccc2nc(COc3ccc(CC4SC(=O)NC4=O)cc3)[nH]c2c1 (stereo unspecified)
